Experimental findings from ChEMBL document CHEMBL1145581, “Design and synthesis of tetrahydroisoquinoline derivatives as potential multidrug resistance reversal agents in cancer” (Bioorg Med Chem Lett, 2008) are described below.

Calls of active or inactive are those of the source. The calls are words filed in the database; no cut-off is given here.

Data set [1] is described as follows: Antitumor activity against human K562/A02 cells xenografted in nude mouse assessed as tumor weight at 2 mg/kg. It is filed as functional. The gist of the method:
(§1)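 SCID nude mice received subcutaneous axillary inoculation of log-phase K562/A02 cells at 1 × 10⁷/ml. The cells were maintained in RPMI 1640 with 10% FCS and ADM 1 µg/ml final. When tumors reached a mean diameter of 0.4–0.6 cm, mice were randomized into groups of ten. Drug was given IV three times weekly, alongside adriamycin; vehicle controls were included. Endpoint was tumor weight. Inhibition ratio was calculated relative to the ADM-alone group.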
(Xenograft models place foreign cells or tissue in a host animal.)

For data set [2], the system named is Rattus norvegicus. In words: Toxicity in Sprague-Dawley rat assessed as ventricular sustained tachycardia by measuring aconitine nitrate level at 2 mg.kg, iv by […]. As to conditions: in vivo. It is filed as organism-based, Cardiac ventricle. The method in brief: (§2)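 SD rats were anesthetized with urethane 1.2 g/kg ip, and compound in normal saline was given via the femoral vein. Two minutes later, aconitine nitrate was infused IV at constant rate by peristaltic pump. The aconitine dose at onset of premature beats, sustained tachycardia or fibrillation was determined by […]. n = 3.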

Data set [3] in a line: Antitumor activity against human K562/A02 cells xenografted in nude mouse at 8 mg/kg. It is filed as functional. The gist of the method: as §1
For a further data set, the system named is K562. Nature of the data set: Effect on membrane lipid fluidity in human K562 cells. It is filed as functional, cell-based. The gist of the method:
(§3)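 K562 and K562/A02 cells were grown in RPMI 1640 with 10% FCS and seeded at 1 × 10⁵/ml. They were exposed to 1, 3 or 10 µM compound (final) for 24 h, then washed and labelled with 2 µM DPH for 30 min. After washing, cells were held 10 min at 25 °C. Fluorescence polarization P was read at ex 357.6/em 428.7 nm, with P inversely related to membrane fluidity. Duplicate, ≥3 experiments.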

For data set [4], the system named is Rattus norvegicus. In words: Toxicity in Sprague-Dawley rat assessed as ventricular fibrillation by measuring aconitine nitrate level at 2 mg.kg, iv by […]. It is filed as organism-based, Cardiac ventricle. As to conditions: in vivo. The method in brief:
as §2

The target of data set [5] is T1, ATP-dependent translocase ABCB1 (Rattus norvegicus, UniProt P43245). In words: Inhibition of Pgp-mediated multidrug resistance activity in rat RBMEC cells assessed as Rh123 accumulation at 10 umol/L after 90 mins. It is filed as cell-based. The conditions noted are these: 1.5 h, 10 µM. The gist of the method:
(§4)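 Primary rat brain microvascular endothelial cells were grown in DF with 20% FCS to a 90% confluent monolayer. They were preincubated 30 min in serum-free DF. Compound (1, 3, 10 µM final) and Rh123 5 µM final were then added for 90 min, with cells collected at different times. Washed cells were lysed with Triton X-100 and fluorescence read at 488/535 nm. Values were normalized to Coomassie protein. Duplicate, ≥3 experiments.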

Data set [6] deals with T2, P-gp (ABCB1) (Homo sapiens, UniProt P08183). Nature of the data set: Inhibition of Pgp-mediated multidrug resistance activity in human MCF7/ADM cells assessed as Rh123 accumulation at 10 umol/L after 30 mins. As to conditions: probe Rh123. It is filed as cell-based. The gist of the method: (§5)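 MCF-7/ADM cells were maintained with ADM 1 µM and seeded at 4 × 10⁴/ml. They were preincubated 30 min in serum-free RPMI 1640, then given compound (1, 3, 10 µM final) for 30 min. Rh123 10 µM final was added for a further 60 min at 37 °C. After PBS washes and Triton X-100 lysis, intracellular fluorescence was read at ex 488/em 535 nm. Triplicate. Inhibitory ratio = (treated − control)/control × 100, background-corrected.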
T2 sequence (P08183 whole entry): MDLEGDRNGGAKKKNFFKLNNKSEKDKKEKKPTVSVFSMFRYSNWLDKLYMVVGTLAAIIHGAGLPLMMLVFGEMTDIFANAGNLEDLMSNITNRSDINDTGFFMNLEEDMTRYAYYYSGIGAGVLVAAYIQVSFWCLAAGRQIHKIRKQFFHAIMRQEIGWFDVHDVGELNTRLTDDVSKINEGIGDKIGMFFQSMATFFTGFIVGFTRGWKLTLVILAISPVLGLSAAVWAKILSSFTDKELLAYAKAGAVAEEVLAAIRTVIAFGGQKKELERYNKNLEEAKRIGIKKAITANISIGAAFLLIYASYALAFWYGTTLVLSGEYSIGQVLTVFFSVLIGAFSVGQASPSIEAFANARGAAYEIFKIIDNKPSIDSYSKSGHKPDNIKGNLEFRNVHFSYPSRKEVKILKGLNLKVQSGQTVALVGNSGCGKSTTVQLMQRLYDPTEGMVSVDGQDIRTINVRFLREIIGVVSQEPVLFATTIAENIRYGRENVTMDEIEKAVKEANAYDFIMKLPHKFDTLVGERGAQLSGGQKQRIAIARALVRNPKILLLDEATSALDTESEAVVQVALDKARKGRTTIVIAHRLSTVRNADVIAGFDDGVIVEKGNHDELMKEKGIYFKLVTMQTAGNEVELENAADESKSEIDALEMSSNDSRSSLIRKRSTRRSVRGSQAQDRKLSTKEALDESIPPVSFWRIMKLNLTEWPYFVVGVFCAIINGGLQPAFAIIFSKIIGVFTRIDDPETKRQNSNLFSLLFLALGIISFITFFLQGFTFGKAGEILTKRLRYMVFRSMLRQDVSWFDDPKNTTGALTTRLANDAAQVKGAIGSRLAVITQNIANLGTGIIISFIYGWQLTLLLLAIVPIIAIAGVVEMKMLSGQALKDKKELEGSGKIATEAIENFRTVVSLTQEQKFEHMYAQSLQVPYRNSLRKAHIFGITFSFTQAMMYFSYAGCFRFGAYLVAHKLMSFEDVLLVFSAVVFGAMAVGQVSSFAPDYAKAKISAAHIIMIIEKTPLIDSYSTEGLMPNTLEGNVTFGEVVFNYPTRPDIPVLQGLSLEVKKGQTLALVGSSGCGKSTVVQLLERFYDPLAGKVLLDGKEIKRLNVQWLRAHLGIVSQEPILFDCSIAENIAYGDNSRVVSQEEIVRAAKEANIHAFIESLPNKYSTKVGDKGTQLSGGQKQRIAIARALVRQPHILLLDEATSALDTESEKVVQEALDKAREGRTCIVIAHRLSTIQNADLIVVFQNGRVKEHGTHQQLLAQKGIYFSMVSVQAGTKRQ

The test system of data set [7] is Rattus norvegicus. Nature of the data set: Toxicity in Sprague-Dawley rat assessed as ventricular permeature beat by measuring aconitine nitrate level at 2 mg.kg, iv by […]. It is filed as organism-based, Cardiac ventricle. The conditions noted are these: in vivo.
For another data set, the system named is Aorta. In words: Toxicity in Sprague-Dawley rat aorta assessed as vascular contractile activity. It is filed as tissue-based. The conditions noted are these: in vitro. The method in brief: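 Aortic rings came from SD rats (250–350 g) and were kept at 37 °C under 95% O₂/5% CO₂. Isometric tension was recorded. After 60 min equilibration, rings were contracted with 20 or 80 mM KCl. Drug was then added in increasing concentrations until maximal relaxation. Relaxation was expressed as % of the KCl contraction.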

Data set [8] can be described thus: Antitumor activity against human K562/A02 cells xenografted in nude mouse at 2 mg/kg. It is filed as functional. The gist of the method: as §1
In data set [9] the target is T2, P-gp (ABCB1). In words: Inhibition of Pgp-mediated multidrug resistance activity in human MCF7/ADM cells assessed as Rh123 accumulation at 1 umol/L after 30 mins. It is filed as cell-based. As to conditions: probe Rh123. The gist of the method:
as §5

The target in data set [10] is T1, ATP-dependent translocase ABCB1. Nature of the data set: Inhibition of Pgp-mediated multidrug resistance activity in rat RBMEC cells assessed as Rh123 accumulation at 3 umol/L after 90 mins. The conditions noted are these: 1.5 h, 3 µM. It is filed as cell-based. The method in brief:
as §4

Data set [11] shares this target. In words: Inhibition of Pgp-mediated multidrug resistance activity in rat RBMEC cells assessed as Rh123 accumulation at 1 umol/L after 90 mins. It is filed as cell-based. The conditions noted are these: 1.5 h, 1 µM. The method in brief:
as §4

The target in data set [12] is T2, P-gp (ABCB1). In words: Inhibition of Pgp-mediated multidrug resistance activity in human MCF7/ADM cells assessed as Rh123 accumulation at 3 umol/L after 30 mins. It is filed as cell-based. The conditions noted are these: probe Rh123. The method in brief:
as §5

The subject of the next data set is K562/A02. In words: Decrease in membrane lipid fluidity in human K562/A02 cells at 10 umol/L. It is filed as functional, cell-based. The method in brief:
as §3

T1 sequence (P43245 whole entry): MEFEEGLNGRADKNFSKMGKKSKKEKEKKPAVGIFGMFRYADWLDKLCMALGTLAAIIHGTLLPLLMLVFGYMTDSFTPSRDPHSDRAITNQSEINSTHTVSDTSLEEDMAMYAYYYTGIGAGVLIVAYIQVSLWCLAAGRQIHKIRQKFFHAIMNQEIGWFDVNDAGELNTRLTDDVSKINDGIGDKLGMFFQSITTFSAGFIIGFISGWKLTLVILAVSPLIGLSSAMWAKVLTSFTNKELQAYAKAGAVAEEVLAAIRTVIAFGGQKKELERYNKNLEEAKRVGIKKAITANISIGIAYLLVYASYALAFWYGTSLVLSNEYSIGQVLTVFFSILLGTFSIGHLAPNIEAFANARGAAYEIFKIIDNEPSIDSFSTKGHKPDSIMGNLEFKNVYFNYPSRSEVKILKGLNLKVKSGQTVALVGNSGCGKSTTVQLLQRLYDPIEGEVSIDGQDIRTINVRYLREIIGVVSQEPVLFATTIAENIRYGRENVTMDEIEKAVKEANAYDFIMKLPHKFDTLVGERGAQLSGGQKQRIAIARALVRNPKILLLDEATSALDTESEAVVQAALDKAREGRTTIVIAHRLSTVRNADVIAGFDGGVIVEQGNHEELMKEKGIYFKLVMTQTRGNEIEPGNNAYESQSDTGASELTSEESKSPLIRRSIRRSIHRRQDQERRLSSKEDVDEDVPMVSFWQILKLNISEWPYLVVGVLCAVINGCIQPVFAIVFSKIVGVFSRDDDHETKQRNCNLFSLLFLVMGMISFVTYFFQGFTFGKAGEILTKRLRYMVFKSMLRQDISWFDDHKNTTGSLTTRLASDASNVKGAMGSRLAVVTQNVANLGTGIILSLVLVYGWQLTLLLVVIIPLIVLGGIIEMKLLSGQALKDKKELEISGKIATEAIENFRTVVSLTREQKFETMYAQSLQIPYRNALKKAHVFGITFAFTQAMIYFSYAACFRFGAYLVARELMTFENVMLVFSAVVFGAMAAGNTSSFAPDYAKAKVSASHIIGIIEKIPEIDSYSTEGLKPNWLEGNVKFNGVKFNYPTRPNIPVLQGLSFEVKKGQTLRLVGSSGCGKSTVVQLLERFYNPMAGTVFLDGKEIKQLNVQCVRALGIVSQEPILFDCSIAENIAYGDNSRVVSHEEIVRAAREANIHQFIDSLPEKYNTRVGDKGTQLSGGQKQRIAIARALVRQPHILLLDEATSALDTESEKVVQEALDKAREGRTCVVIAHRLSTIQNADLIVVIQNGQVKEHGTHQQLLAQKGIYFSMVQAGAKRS

As to `COc1cccc2c1C(=O)c1c(O)c3c(c(O)c1C2=O)C[C@@](O)(C(=O)CO)C[C@@H]3O[C@H]1C[C@H](N)[C@H](O)[C@H](C)O1` [DOXORUBICIN], the Activity in [1] is on record as 2.17 g.
A word on the inhibition in vivo: it is the relative decrease from the control value, in per cent. For orientation: inhibition means the change of the read-out against control, counted positive when it falls. Consider `COc1ccc(CCN(C)CCCC(C#N)(c2ccc(OC)c(OC)c2)C(C)C)cc1OC` (stereo unspecified) [VERAPAMIL], for which the Activity is 44 µg/kg in the data set on Rattus norvegicus [2], 55 µg/kg with Rattus norvegicus [4] and “Active” in data set [5]. Moreover, the inhibition in vivo at 8 mg/kg in data set [3] was -66.4%. For the same compound, the result in the data set with K562 was inactive. Moreover, on P-gp (ABCB1) [6], the inhibition at 0.5 h, 10 µM is 98.7%.
With `CCCCCCCCN/C(=N/C#N)N1CCc2cc(OC)c(OC)cc2C1Cc1ccc(OC)c(OC)c1` (stereo unspecified), the Activity in the data set with Rattus norvegicus [2] was 26.7 µg/kg; in the data set with Rattus norvegicus [7] it was 22.4 µg/kg; in the data set on Rattus norvegicus [4] it was 31.5 µg/kg; with Aorta, “Not Active”; in data set [5] it was “Active”; in [10], “Active”. In addition, in data set [11], the result was Active. The inhibition in vivo at 8 mg/kg in [3] was -59.5%. Also, in the data set with K562, the outcome was inactive. In addition, the inhibition in vivo at 2 mg/kg in [8] was -62.2%. For the same compound, the inhibition at 0.5 h, 1 µM at P-gp (ABCB1) [9] is 35.2%. The inhibition at 0.5 h, 3 µM at P-gp (ABCB1) [12] was 60.5%. Further, in the data set with K562/A02, the outcome was Active. Also, at P-gp (ABCB1) [6], the inhibition at 0.5 h, 10 µM amounted to 69.3%.
